Results: ChEMBL document CHEMBL1147049, “Inhibition of MRP1/ABCC1, MRP2/ABCC2, and MRP3/ABCC3 by nucleoside, nucleotide, and non-nucleoside reverse transcriptase inhibitors” (Drug Metab Dispos, 2007)

Key:
Assay type in all cases: cell-based
Conditions in all cases: mdck-ii; call rule not given here
[1] = target: T1, Multidrug resistance-associated protein 1 (Homo sapiens, UniProt P33527); assay: Inhibition of human MRP1 expressed in MDCK2 cells assessed as increase in intracellular CMF fluorescence at 10 uM by CMFDA assay
T1 sequence (P33527 whole entry): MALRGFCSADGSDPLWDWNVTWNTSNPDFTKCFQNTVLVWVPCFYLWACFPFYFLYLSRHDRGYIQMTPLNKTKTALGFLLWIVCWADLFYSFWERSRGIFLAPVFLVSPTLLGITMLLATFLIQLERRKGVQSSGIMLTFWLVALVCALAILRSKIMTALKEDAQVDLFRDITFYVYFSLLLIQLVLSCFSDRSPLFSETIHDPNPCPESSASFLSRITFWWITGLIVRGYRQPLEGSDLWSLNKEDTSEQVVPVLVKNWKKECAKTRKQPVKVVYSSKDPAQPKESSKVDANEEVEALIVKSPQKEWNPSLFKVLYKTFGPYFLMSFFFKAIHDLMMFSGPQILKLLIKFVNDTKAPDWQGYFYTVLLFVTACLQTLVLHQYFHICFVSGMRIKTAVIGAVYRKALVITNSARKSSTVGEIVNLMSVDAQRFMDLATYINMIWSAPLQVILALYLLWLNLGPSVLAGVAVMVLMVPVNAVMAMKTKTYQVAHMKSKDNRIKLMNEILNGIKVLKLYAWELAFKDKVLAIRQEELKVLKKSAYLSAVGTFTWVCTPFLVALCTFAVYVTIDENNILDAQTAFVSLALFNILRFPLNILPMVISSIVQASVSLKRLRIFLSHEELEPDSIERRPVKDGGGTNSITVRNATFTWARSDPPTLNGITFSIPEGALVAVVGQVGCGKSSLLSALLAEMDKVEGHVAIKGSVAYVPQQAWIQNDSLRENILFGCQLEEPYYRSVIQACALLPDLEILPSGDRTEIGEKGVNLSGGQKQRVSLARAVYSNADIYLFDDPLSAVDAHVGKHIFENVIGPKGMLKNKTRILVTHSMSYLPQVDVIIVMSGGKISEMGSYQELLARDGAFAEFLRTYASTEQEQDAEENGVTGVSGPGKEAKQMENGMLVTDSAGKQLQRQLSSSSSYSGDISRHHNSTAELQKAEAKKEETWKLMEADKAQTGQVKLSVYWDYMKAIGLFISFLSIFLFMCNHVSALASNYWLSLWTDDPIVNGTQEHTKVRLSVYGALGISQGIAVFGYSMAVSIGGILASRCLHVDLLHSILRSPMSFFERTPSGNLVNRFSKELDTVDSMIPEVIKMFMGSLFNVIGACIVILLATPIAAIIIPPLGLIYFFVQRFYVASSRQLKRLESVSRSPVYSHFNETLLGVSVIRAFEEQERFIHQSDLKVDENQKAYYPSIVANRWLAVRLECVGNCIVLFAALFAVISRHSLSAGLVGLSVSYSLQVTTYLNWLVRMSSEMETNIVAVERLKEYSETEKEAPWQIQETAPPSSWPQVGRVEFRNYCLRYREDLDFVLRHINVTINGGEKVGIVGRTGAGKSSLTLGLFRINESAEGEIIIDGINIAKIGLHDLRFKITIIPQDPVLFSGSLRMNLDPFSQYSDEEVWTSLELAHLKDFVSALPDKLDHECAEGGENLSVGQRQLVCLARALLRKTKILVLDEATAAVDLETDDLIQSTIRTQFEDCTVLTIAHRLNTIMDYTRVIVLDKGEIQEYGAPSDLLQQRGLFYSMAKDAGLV
How it was run: (§1)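 MDCKII cells stably transfected with human MRP1, MRP2 or MRP3 cDNA, parental MDCKII as control, grown in DMEM with 10% FCS. Cells preincubated 30 min at 37 °C in darkness ± inhibitor in HBSS with 1 mM pyruvate, then 50 nM CMFDA (final) added for 10 min. Intracellular CMF fluorescence read by confocal laser-scanning microscopy. 20 µM MK571 positive control. At least triplicate, different days.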

[2] = target: T2, ATP-binding cassette sub-family C member 2 (Homo sapiens, UniProt Q92887); assay: Inhibition of human MRP2 expressed in MDCK2 cells assessed as increase in intracellular CMF fluorescence by CMFDA assay; how it was run: as §1
T2 sequence (Q92887 whole entry): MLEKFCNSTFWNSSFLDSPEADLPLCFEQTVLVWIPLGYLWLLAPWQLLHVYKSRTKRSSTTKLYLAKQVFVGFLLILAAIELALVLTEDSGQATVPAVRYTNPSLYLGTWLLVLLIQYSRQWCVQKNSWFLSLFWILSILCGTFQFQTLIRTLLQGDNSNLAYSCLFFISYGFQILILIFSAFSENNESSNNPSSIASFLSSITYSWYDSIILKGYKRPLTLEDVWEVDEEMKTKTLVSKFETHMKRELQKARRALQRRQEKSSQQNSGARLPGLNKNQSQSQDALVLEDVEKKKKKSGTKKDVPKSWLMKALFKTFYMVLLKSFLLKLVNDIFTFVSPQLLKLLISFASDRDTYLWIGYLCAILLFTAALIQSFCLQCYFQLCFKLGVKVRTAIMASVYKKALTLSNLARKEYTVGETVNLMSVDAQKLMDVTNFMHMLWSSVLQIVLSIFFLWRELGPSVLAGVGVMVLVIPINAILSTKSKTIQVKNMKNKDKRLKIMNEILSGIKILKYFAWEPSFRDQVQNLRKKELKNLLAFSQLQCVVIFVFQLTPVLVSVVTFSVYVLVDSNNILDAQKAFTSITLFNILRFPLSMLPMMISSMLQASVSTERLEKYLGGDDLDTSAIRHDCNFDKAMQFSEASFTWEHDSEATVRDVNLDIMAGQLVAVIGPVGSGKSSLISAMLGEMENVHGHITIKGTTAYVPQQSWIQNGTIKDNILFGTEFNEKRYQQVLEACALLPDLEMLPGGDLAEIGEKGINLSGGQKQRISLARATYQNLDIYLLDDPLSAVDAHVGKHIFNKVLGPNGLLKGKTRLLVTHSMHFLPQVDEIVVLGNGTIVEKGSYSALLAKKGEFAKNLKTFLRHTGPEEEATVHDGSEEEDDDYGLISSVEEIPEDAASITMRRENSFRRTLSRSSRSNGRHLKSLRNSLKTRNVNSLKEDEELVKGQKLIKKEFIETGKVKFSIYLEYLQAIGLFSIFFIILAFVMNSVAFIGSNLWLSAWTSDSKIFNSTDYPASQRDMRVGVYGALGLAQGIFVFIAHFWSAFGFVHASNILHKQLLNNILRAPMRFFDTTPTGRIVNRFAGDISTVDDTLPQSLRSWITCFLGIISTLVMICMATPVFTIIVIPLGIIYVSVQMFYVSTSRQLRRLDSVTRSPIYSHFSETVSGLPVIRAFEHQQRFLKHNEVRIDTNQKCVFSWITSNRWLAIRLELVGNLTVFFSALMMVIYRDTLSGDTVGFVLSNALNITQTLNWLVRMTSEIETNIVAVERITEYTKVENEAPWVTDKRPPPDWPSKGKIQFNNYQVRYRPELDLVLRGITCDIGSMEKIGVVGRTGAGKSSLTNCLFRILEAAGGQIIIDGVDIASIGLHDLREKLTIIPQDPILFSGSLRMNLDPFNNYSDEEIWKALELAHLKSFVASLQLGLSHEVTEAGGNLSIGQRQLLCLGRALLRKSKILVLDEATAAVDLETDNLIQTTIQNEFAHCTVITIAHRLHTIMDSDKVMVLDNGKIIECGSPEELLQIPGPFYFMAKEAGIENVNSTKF

[3] = target: T1, Multidrug resistance-associated protein 1; assay: Inhibition of human MRP1 expressed in MDCK2 cells assessed as increase in intracellular CMF fluorescence by CMFDA assay; how it was run: as §1
[4] = target: T3, ATP-binding cassette sub-family C member 3 (Homo sapiens, UniProt O15438); assay: Inhibition of human MRP3 expressed in MDCK2 cells assessed as increase in intracellular CMF fluorescence at 10 uM by CMFDA assay; how it was run: as §1
T3 sequence (O15438 whole entry): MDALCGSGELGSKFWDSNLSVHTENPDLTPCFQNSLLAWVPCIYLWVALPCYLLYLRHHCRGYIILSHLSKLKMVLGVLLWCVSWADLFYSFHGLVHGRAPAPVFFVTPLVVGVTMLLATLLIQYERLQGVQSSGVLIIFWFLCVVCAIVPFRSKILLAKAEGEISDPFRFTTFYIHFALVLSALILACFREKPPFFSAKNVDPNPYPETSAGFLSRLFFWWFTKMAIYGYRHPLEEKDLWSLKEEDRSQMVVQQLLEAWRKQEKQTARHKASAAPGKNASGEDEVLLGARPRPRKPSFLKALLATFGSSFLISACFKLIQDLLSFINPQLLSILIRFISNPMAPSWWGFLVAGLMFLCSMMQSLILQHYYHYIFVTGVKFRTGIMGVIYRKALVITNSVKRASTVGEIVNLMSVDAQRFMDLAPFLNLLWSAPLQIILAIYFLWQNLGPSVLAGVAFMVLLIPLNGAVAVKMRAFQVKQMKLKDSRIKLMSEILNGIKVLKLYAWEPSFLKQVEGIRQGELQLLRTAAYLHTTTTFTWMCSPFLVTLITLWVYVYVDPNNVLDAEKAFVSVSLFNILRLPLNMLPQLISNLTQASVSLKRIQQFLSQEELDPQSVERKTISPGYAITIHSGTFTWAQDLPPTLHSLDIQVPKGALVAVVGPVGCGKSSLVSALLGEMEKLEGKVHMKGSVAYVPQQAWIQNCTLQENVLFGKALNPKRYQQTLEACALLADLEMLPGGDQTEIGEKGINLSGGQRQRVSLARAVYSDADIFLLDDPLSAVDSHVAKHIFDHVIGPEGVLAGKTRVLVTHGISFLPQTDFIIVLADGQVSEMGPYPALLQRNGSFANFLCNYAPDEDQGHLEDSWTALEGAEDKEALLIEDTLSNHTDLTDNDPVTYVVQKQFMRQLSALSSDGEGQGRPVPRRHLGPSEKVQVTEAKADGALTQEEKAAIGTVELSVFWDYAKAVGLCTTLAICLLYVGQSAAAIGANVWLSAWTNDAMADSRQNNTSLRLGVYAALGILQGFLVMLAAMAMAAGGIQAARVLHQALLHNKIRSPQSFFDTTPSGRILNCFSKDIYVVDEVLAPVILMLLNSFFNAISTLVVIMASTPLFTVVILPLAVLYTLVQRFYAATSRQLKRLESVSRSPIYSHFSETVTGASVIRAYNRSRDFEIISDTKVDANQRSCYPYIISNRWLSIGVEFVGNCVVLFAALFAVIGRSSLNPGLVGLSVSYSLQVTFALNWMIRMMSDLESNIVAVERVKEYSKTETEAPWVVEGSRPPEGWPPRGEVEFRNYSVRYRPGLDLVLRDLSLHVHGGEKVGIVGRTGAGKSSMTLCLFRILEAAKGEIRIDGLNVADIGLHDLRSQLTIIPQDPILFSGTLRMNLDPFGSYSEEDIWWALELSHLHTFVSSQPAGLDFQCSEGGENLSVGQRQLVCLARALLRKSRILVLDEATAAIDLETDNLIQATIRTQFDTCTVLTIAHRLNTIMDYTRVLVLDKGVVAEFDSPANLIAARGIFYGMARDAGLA

[5] = target: T2, ATP-binding cassette sub-family C member 2; assay: Inhibition of human MRP2 expressed in MDCK2 cells assessed as increase in intracellular CMF fluorescence at 10 uM by CMFDA assay; how it was run: as §1
[6] = target: T3, ATP-binding cassette sub-family C member 3; assay: Inhibition of human MRP3 expressed in MDCK2 cells assessed as increase in intracellular CMF fluorescence at 16.7 uM by CMFDA assay; how it was run: as §1
[7] = target: T1, Multidrug resistance-associated protein 1; assay: Inhibition of human MRP1 expressed in MDCK2 cells assessed as increase in intracellular CMF fluorescence at 16.7 uM by CMFDA assay; how it was run: as §1
[8] = target: T2, ATP-binding cassette sub-family C member 2; assay: Inhibition of human MRP2 expressed in MDCK2 cells assessed as increase in intracellular CMF fluorescence at 16.7 uM by CMFDA assay; how it was run: as §1
[9] = target: T3, ATP-binding cassette sub-family C member 3; assay: Inhibition of human MRP3 expressed in MDCK2 cells assessed as increase in intracellular CMF fluorescence by CMFDA assay; how it was run: as §1

SMILES | Activity [1] | Activity [2] | Activity [3] | Activity [4] | Activity [5] | Activity [6] | Activity [7] | Activity [8] | Activity [9]
Nc1nc(NC2CC2)c2ncn([C@H]3C=C[C@@H](CO)C3)c2n1 [ABACAVIR] | Active | Dose-dependent effect | Dose-dependent effect | Active | Active |  |  |  | 
CC(C)Nc1cccnc1N1CCN(C(=O)c2cc3cc(NS(C)(=O)=O)ccc3[nH]2)CC1 [DELAVIRDINE] |  | Dose-dependent effect | Dose-dependent effect |  |  | Active | Active | Active | Dose-dependent effect
O=C1Nc2ccc(Cl)cc2[C@@](C#CC2CC2)(C(F)(F)F)O1 [EFAVIRENZ] | Active | Dose-dependent effect | Dose-dependent effect | Active | Active |  |  |  | Dose-dependent effect
Cc1ccnc2c1NC(=O)c1cccnc1N2C1CC1 [NEVIRAPINE] | Active | Dose-dependent effect | Dose-dependent effect | Active | Active |  |  |  | Dose-dependent effect

More lines, now with the values ahead:

Activity [1] | Activity [2] | Activity [3] | Activity [4] | Activity [5] | Activity [6] | Activity [7] | Activity [8] | Activity [9] | SMILES
Active | Dose-dependent effect | Dose-dependent effect | Active | Active |  |  |  | Dose-dependent effect | Nc1nc(=O)n([C@@H]2CS[C@H](CO)O2)cc1F [EMTRICITABINE]
Active | Dose-dependent effect | Dose-dependent effect | Active | Active |  |  |  | Dose-dependent effect | Nc1ccn([C@@H]2CS[C@H](CO)O2)c(=O)n1 [LAMIVUDINE]
Active | Dose-dependent effect | Dose-dependent effect | Active | Active |  |  |  | Dose-dependent effect | C[C@H](Cn1cnc2c(N)ncnc21)OCP(=O)(O)O [TENOFOVIR ANHYDROUS]
